Results published in ChEMBL document CHEMBL2346649, “Novel pseudopeptides incorporating a benzodiazepine-based turn mimetic--targeting Mycobacterium tuberculosis ribonucleotide reductase” (Bioorg Med Chem, 2013).

Assays:
[1] = biological target: T1, Ribonucleoside-diphosphate reductase subunit alpha (Mycobacterium tuberculosis, UniProt P9WH75); test: Displacement of Dansyl-Gly-Ser-Gly-Glu-Asp-Asp-Asp-Trp-Asp-Phe from C-terminal R1 subunit of Mycobacterium tuberculosis ribonucleotide reductase by fluorescence polarization assay
T1 sequence (P9WH75 whole entry): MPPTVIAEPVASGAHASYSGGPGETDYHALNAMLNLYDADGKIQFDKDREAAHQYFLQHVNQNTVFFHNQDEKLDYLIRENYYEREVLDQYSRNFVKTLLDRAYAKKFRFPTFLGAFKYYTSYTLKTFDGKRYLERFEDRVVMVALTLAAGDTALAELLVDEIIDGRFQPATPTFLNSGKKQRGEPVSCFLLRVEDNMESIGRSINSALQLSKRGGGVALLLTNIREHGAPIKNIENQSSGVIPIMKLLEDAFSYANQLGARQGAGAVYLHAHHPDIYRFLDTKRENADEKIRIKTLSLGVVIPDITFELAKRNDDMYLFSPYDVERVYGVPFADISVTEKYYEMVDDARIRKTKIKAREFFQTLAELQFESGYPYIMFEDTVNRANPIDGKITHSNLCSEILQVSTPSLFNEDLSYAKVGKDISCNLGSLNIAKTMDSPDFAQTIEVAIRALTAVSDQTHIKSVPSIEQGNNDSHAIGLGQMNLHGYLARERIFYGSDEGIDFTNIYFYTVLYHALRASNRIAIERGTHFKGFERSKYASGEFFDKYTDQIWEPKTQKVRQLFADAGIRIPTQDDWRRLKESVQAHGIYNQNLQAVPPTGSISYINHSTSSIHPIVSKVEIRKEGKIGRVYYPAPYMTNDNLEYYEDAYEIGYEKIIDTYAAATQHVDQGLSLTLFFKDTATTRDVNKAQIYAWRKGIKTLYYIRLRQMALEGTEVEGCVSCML
Outline: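 Competitive fluorescence polarization: compounds compete with a fluorescent probe carrying the R2 C-terminal sequence for binding to M. tuberculosis R1, and dissociation constants (KD2) are derived. Compound stocks are 5–25 mM in 100% DMSO.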

[2] = Inhibition of Mycobacterium tuberculosis ribonucleotide reductase by [3H]CDP assay
Outline: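 CDP reduction is read as cpm. IC50 is the concentration giving a 50% cpm reduction, averaged from three separate experiments with standard deviation.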

CC(=O)N[C@@H](CC(=O)O)C(=O)Nc1cccc2c1N[C@@H](Cc1c[nH]c3ccccc13)C(=O)N(CC(=O)N[C@@H](Cc1ccccc1)C(=O)O)C2
Kd [1]: > 150 µM

O=C(O)C[C@H](NC(=O)OCC1c2ccccc2-c2ccccc21)C(=O)Nc1cccc2c1N[C@@H](Cc1c[nH]c3ccccc13)C(=O)N(CC(=O)N[C@@H](Cc1ccccc1)C(=O)O)C2
Kd [1]: 1.6 µM

CC(=O)N[C@@H](CCC(=O)O)C(=O)N[C@@H](CC(=O)O)C(=O)N[C@@H](CC(=O)O)C(=O)N[C@@H](CC(=O)O)C(=O)Nc1cccc2c1N[C@@H](Cc1c[nH]c3ccccc13)C(=O)N(CC(=O)N[C@@H](Cc1ccccc1)C(=O)O)C2
IC50 [2]: 64 µM
Kd [1]: 27 µM

O=C(O)CN1Cc2cccc(NC(=O)OCC3c4ccccc4-c4ccccc43)c2N[C@@H](Cc2c[nH]c3ccccc23)C1=O
IC50 [2]: 24 µM
Kd [1]: 8.1 µM

Ac-EDDDWDF-OH
IC50 [2]: 20 µM
Kd [1]: 8.3 µM

O=C(Nc1cccc2c1N[C@@H](Cc1c[nH]c3ccccc13)C(=O)N(CCO)C2)OCC1c2ccccc2-c2ccccc21
IC50 [2]: 171 µM
Kd [1]: 26 µM

CC(=O)N[C@@H](CCC(=O)O)C(=O)N[C@@H](CC(=O)O)C(=O)N[C@@H](CC(=O)O)C(=O)Nc1cccc2c1N[C@@H](Cc1c[nH]c3ccccc13)C(=O)N(CC(=O)N[C@@H](Cc1ccccc1)C(=O)O)C2
Kd [1]: 81 µM
